Assay results as given in ChEMBL document CHEMBL3112420, “Discovery of 8-cyclopentyl-2-[4-(4-methyl-piperazin-1-yl)-phenylamino]-7-oxo-7,8-dihydro-pyrido[2,3-d]pyrimidine-6-carbonitrile (7x) as a potent inhibitor of cyclin-dependent kinase 4 (CDK4) and AMPK-related kinase 5 (ARK5)” (J Med Chem, 2014).
Calls of active or inactive are those of the source. The calls are words filed in the database; no cut-off is given here.

What was measured:
[1] = target: Tyrosine-protein kinase ABL1 (Homo sapiens, UniProt P00519); assay: Inhibition of ABL (unknown origin)
SK-OV-3 = assay: Cytotoxicity against human SKOV3 cells after 96 hrs by Cell-Titer Blue assay; type: functional; details: SK-OV-3, 96 h
[2] = Cytotoxicity against human U87 cells after 96 hrs by Cell-Titer Blue assay; type: functional, U-87MG ATCC; details: U-87 MG
[3] = Cytotoxicity against human U266 cells after 96 hrs by Cell-Titer Blue assay; type: functional; details: U-266, 96 h
[4] = Cytotoxicity against human SNU475 cells after 96 hrs by Cell-Titer Blue assay; type: functional; details: SNU-475, 96 h
MDA-MB-231 [5] = assay: Antitumor activity against human MDA-MB-231 cells xenografted in NCR nude mouse assessed as decrease in tumor weight at 50 mg/kg, ip […] administered on alternative days measured every 2 days up to 21 days; type: functional, organism-based; parameters: dose 50 mg/kg
Procedure, shortened: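 MDA-MB-231 cells orthotopically implanted into mammary fat pads of 6–8 week old female nude mice (n=11 per group). Dosing began when average tumour volume reached 100 mm3. Lactate salt in PBS or vehicle was given intraperitoneally every other day (Q2D). Tumour volumes and body weights were recorded every 2 days over 21 days; mean ± SEM.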

[6] = Cytotoxicity against human SKBR3 cells after 96 hrs by Cell-Titer Blue assay; type: functional; details: SK-BR-3, 96 h
SW480 = assay: Cytotoxicity against human SW480 cells after 96 hrs by Cell-Titer Blue assay; type: functional; details: SW480, 96 h
MDA-MB-231 [7] = assay: Cell cycle arrest in human MDA-MB-231 cells assessed as accumulation at G1 phase at 0.5 to 1 uM after 24 hrs by propidium iodide staining-based flow cytometric analysis; type: functional
Procedure, shortened: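 Cells plated at 1.0 × 10^6 per dish, then treated 24 h later with increasing concentrations for 24 h. Floating and adherent cells were pooled, PBS-washed and fixed in ice-cold 70% ethanol for at least 24 h. They were then stained with propidium iodide plus RNase A for 30 min at 37 °C. Percentage of cells in each phase was read by flow cytometry.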

[8] = target: Cyclin-dependent kinase 4/cyclin D1 (Homo sapiens) (UniProt P11802+P24385); assay: Inhibition of recombinant CDK4/cyclinD1 in human MDA-MB-231 cells assessed as inhibition of retinoblastoma phosphorylation at Ser780 at 0.5 to 5 uM after 24 hrs by Western blotting analysis; type: cell-based
Procedure, shortened: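 Breast carcinoma cells were given increasing concentrations for 24 h. Total lysates (100 μg, 10% SDS-PAGE) were immunoblotted with antibodies against Ser780-phosphorylated and non-phosphorylated RB. Bands were read on an infrared scanning system.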

[9] = Cytotoxicity against human HFL cells after 96 hrs by Cell-Titer Blue assay; type: cell-based
CDK6/cyclin D1 = CDK6/cyclin D1 (Homo sapiens, UniProt Q00534); assay: Inhibition of CDK6/cyclinD1 (unknown origin); type: protein-complex assay
HeLa = assay: Cytotoxicity against human HeLa cells after 96 hrs by Cell-Titer Blue assay; type: functional
[10] = Cytotoxicity against human Z138C cells after 96 hrs by Cell-Titer Blue assay; type: functional
[11] = target: Fibroblast growth factor receptor 1 (Homo sapiens, UniProt P11362); assay: Inhibition of FGFR1 (unknown origin)
Chain of Fibroblast growth factor receptor 1 (P11362 whole entry): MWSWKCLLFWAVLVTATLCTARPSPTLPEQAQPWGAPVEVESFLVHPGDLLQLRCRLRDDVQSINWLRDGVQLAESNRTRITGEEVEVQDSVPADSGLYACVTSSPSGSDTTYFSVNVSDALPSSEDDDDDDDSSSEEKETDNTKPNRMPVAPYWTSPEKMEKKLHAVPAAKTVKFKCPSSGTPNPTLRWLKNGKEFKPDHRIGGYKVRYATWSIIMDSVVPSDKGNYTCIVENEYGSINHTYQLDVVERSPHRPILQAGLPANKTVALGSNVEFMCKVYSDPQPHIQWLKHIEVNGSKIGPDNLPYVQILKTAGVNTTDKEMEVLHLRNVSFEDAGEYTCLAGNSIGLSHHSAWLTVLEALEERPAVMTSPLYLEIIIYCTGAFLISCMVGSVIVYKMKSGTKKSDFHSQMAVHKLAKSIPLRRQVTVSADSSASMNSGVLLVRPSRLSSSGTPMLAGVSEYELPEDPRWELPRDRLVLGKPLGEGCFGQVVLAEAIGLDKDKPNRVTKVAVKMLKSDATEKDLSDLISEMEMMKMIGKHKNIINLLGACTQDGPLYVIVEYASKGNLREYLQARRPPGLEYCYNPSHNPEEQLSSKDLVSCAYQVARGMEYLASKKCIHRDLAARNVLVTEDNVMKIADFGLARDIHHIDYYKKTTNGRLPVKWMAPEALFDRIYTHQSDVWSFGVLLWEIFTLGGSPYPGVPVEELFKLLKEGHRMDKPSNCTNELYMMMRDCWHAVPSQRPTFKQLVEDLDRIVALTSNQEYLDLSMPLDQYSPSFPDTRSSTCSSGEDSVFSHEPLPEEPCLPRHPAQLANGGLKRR

Chain of CDK6/cyclin D1 (P24385 whole entry): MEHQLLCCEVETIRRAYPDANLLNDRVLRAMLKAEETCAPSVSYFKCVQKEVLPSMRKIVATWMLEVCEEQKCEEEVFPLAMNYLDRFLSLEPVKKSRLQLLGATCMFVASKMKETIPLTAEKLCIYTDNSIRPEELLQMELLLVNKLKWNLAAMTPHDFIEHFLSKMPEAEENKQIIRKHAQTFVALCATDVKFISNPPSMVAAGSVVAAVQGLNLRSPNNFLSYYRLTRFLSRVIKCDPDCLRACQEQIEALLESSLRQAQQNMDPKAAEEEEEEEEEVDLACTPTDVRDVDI
Chain of CDK6/cyclin D1 (Q00534 whole entry): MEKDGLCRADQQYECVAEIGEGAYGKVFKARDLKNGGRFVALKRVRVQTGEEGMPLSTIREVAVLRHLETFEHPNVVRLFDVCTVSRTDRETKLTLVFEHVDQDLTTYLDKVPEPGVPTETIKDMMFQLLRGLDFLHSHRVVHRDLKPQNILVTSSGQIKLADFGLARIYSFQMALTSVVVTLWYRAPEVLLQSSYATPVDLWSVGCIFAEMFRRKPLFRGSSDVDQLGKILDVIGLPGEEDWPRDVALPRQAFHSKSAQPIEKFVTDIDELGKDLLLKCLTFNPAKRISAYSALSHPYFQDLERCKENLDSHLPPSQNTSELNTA
Chain of Tyrosine-protein kinase ABL1 (P00519 whole entry): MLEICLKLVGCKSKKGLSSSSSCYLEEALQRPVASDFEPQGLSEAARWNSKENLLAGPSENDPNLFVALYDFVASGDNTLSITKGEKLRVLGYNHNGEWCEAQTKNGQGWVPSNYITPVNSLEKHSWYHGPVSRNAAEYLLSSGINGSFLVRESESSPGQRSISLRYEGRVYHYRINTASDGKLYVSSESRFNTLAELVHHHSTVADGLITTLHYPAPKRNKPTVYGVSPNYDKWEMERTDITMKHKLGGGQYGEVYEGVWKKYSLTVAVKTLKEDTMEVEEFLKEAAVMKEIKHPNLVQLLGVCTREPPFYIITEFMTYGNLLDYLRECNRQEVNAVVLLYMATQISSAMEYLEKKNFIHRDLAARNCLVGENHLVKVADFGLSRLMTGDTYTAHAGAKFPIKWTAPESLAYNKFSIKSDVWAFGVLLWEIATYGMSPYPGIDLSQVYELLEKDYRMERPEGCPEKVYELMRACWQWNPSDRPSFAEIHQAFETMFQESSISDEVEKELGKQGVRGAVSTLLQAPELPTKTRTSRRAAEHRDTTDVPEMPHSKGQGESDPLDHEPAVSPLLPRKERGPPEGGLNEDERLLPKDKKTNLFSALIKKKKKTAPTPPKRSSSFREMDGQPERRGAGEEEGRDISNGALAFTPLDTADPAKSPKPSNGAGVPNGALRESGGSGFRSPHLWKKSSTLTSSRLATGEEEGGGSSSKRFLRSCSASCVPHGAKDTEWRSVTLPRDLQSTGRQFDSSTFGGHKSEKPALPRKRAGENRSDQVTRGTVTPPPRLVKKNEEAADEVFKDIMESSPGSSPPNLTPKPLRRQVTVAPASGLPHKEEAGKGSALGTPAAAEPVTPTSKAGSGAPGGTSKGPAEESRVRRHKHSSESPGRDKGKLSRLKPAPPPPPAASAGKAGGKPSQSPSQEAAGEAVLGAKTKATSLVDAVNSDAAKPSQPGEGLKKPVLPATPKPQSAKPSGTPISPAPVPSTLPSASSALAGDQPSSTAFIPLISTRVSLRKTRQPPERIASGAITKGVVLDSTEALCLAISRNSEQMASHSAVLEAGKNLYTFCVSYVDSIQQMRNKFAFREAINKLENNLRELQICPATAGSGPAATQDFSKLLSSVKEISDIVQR

CN1CCN(c2ccc(Nc3ncc4cc(C#N)c(=O)n(C5CCCC5)c4n3)cc2)CC1 [NARAZACICLIB]
IC50 [1]: 53.3 nM | GI50 (SK-OV-3): 750 nM | GI50 [2]: 100 nM | GI50 [3]: 200 nM | GI50 [4]: 300 nM | Activity (MDA-MB-231 [5]): Active | GI50 [6]: 150 nM | GI50 (SW480): 90 nM | Activity (MDA-MB-231 [7]): Active | inhibition [8]: Active | GI50 at 96 h [9]: 5 µM | IC50 (CDK6/cyclin D1): 9.82 nM | GI50 (HeLa): 750 nM | GI50 [10]: 25 nM | IC50 [11]: 26 nM
